Assay results taken from PubChem BioAssay AID602231 (The Scripps Research Institute Molecular Screening Center, 2012).
The source made the active and inactive calls.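 How the source made its calls: active means calcium level giving half maximal force raised by at least 10% versus DMSO, meaning delta pCa50 at or below about -0.041; inactive means the rest.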

Assay: calcium sensitization of cardiac fiber tension, mechanism study for cardiac RTF sensitizer project, porcine papillary fibers, force transducer (AID 602231)
Conditions: Permeabilized pig cardiac fiber, Ca2+-tension pCa50 shift, at 10 µM; delta pCa50: stronger effect = higher value; maximal force change: measured here: effect on maximal fiber tension
Method in brief: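 assay system = Triton X-100-permeabilized pig left-ventricle papillary muscle fibers, stretched 1.2x | reagent = free Ca2+ series, pCa 8.0–4.5 | signal = fiber tension measured by force transducer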
In the case of `CCOC(=O)c1cc2n(c1N)-c1ccccc1C2=O`, the delta pCa50 is reported as 0.01 (inactive) and the maximal force change is reported as 2.13%. With `Cc1cccn2c(=O)c(/C=C3\SC(=S)N(CC(C)C)C3=O)c(NCCCOC(C)C)nc12` the delta pCa50 was -0.003 (inactive) and the maximal force change was -9.9%. In the case of `Cc1ccc(/C=C2\Oc3c(ccc(O)c3CN3CCN(CCO)CC3)C2=O)cc1`, the delta pCa50 is reported as -0.027 (inactive) and the maximal force change is reported as -0.5%. In the case of `CCOC(=O)c1sc(N)c(C#N)c1COC(=O)CNC(=O)c1cc(OC)c(OC)c(OC)c1`, the maximal force change is reported as 3.3% and the delta pCa50 is reported as -0.039 (inactive).
